Measurements: ChEMBL document CHEMBL4014335, “Activation of Phenyl 4-(2-Oxo-3-alkylimidazolidin-1-yl)benzenesulfonates Prodrugs by CYP1A1 as New Antimitotics Targeting Breast Cancer Cells” (J Med Chem, 2017)
Active and inactive are the calls of the source. The calls are words filed in the database; no cut-off is given here.

Assays:
MDA-MB-468 [1] = test: Cell cycle arrest in human MDA-MB-468 cells assessed as accumulation at subG1 phase at 8 nM after 24 hrs by DAPI-staining based FACS analysis (reference value: 0.2%); assay type: functional
MCF7 [2] = test: Cell cycle arrest in human MCF7 cells assessed as accumulation at S phase at 8 nM after 24 hrs by DAPI-staining based FACS analysis (reference value: 10.6%); assay type: functional
MDA-MB-231 [3] = test: Cell cycle arrest in human MDA-MB-231 cells assessed as accumulation at G0/G1 phase at 8 nM after 24 hrs by DAPI-staining based FACS analysis (reference value: 70.7%); assay type: functional
MDA-MB-231 [4] = test: Cell cycle arrest in human MDA-MB-231 cells assessed as accumulation at G2/M phase at 8 nM after 24 hrs by DAPI-staining based FACS analysis (reference value: 15.5%); assay type: functional
MDA-MB-468 [5] = test: Cell cycle arrest in human MDA-MB-468 cells assessed as accumulation at S phase at 50 nM after 24 hrs by DAPI-staining based FACS analysis (reference value: 17%); assay type: functional
MDA-MB-468 [6] = test: Cell cycle arrest in human MDA-MB-468 cells assessed as accumulation at subG1 phase at 50 nM after 24 hrs by DAPI-staining based FACS analysis (reference value: 0.2%); assay type: functional
HT-29 = test: Antiproliferative activity against human HT-29 cells after 48 hrs by SRB assay; assay type: functional, cell-based; settings: HT-29, 48 h
Procedure, shortened: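 SRB assay run as in the NCI screen with slight modifications. Seeding: HT-29 5.0 x 10^3, M21 3.5 x 10^3, MCF7 7.5 x 10^3 cells; cells preincubated 24 h. Drug in DMSO added at 0.75 to 1.0 x 10^5 nM for 48 h. TCA fixation, sulforhodamine B staining, absorbance 530-565 nm. At least two experiments in triplicate; runs accepted only when relative SD < 10%.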

[7] = Selectivity ratio of IC50 for human HT-29 cells to IC50 for human MCF7 cells; assay type: functional
Procedure, shortened: (§1)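 Ratio is IC50 in reference line over IC50 in sensitive line. […] Cells in DMEM with 5% calf serum at 37 °C. At least two experiments, triplicate cultures; assay accepted when relative SD < 10%.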

[8] = Selectivity ratio of IC50 for human M21 cells to IC50 for human MCF7 cells; assay type: functional; procedure, shortened: as §1
MCF7 [9] = test: Cell cycle arrest in human MCF7 cells assessed as accumulation at subG1 phase at 50 nM after 24 hrs by DAPI-staining based FACS analysis (reference value: 1.4%); assay type: functional
MCF7 [10] = test: Cell cycle arrest in human MCF7 cells assessed as accumulation at G2/M phase at 50 nM after 24 hrs by DAPI-staining based FACS analysis (reference value: 22.3%); assay type: functional
MDA-MB-231 [11] = test: Cell cycle arrest in human MDA-MB-231 cells assessed as accumulation at G0/G1 phase at 50 nM after 24 hrs by DAPI-staining based FACS analysis (reference value: 70.7%); assay type: functional
Homo sapiens = species: Homo sapiens; test: Destabilization of microtubule network in human MCF7 cells at 50 nM after 24 hrs by fluorescence microscopic analysis; assay type: cell-based
MDA-MB-468 [12] = test: Cytotoxicity against human MDA-MB-468 cells after 72 hrs in presence of CYP1A1 inhibitor resveratrol by SRB assay; assay type: functional, cell-based
Procedure, shortened: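 MDA-MB-468 cells (5.0 x 10^3/well) seeded and incubated 24 h. Drug freshly dissolved in DMSO, given at 0.75 to 1.0 x 10^5 nM, together with subtoxic CYP inhibitor, for 72 h. Cells fixed with cold 10% TCA and stained with 0.1% sulforhodamine B. Bound dye taken up in 10 mM Tris, absorbance read at 530-565 nm. At least two experiments, triplicate cultures.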

MDA-MB-468 [13] = test: Cytotoxicity against human MDA-MB-468 cells after 72 hrs in presence of CYP inhibitor aniline by SRB assay; assay type: functional, cell-based
Procedure, shortened: (§2)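 MDA-MB-468 cells co-incubated for 72 h with drug plus a subtoxic concentration of a CYP inhibitor. Viability read by SRB assay: TCA fixation, sulforhodamine B staining, absorbance at 530-565 nm.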

MDA-MB-468 [14] = test: Cytotoxicity against human MDA-MB-468 cells after 72 hrs in presence of CYP inhibitor salicylamide by SRB assay; assay type: functional, cell-based; procedure, shortened: as §2
Cytochrome P450 1A2 = biological target: T1, Cytochrome P450 1A2 (Homo sapiens, UniProt P05177); test: Prodrug activation assessed as human supersomes CYP1A2-mediated 3,4,5-trimethoxyphenyl 4-(2-oxoimidazolidin-1-yl)benzenesulfonate formation after 4 hrs by HPLC-MS analysis; assay type: ADME; settings: recombinant enzyme
T1 sequence (P05177 whole entry): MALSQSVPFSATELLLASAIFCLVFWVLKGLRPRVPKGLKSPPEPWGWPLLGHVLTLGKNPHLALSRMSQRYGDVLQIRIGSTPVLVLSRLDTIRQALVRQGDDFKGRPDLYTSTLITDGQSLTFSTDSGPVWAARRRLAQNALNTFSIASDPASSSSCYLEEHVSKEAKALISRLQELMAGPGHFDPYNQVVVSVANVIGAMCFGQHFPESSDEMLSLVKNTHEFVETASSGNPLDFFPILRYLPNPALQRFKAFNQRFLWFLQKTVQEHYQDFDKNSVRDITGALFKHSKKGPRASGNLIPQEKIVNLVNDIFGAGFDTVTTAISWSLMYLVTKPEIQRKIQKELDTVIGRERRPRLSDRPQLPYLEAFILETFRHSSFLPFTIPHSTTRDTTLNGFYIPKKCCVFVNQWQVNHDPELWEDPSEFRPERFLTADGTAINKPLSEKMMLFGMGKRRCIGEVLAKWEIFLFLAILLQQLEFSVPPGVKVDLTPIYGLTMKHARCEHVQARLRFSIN

Cytochrome P450 3A4 = Cytochrome P450 3A4 (Homo sapiens, UniProt P08684); test: Prodrug activation assessed as human supersomes CYP3A4-mediated 3,4,5-trimethoxyphenyl 4-(2-oxoimidazolidin-1-yl)benzenesulfonate formation after 4 hrs by HPLC-MS analysis; assay type: ADME; settings: recombinant enzyme
Chain of Cytochrome P450 3A4 (P08684 whole entry): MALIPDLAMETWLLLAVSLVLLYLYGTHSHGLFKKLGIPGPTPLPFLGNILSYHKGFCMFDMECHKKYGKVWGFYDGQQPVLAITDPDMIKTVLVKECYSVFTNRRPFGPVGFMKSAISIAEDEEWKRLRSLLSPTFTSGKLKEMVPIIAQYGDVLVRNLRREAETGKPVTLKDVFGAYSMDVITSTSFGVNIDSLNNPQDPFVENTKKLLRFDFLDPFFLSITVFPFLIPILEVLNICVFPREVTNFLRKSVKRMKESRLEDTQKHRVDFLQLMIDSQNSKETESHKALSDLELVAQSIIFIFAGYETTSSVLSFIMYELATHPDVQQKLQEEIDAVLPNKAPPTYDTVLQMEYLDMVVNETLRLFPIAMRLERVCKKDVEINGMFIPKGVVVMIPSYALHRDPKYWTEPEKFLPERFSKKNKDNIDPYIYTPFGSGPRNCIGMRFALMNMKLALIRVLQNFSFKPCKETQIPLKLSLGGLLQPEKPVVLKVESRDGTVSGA

Chorioallantoic membrane = test: Toxicity in chicken chorioallantoic membrane implanted with CYP1A1 transfected human HT1080 cells at 1 ug/egg, iv administered on day 11 post implantation measured on day 17; assay type: organism-based, Gallus gallus; settings: in vivo
Procedure, shortened: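 Fertilized chicken eggs bearing CYP1A1-transfected HT-1080 tumors on the CAM. On day 11, drug (40 mM DMSO stock) diluted in cremophor/EtOH/PBS 6.25/6.25/87.5, final DMSO < 0.5%. Given iv in 100 µL to 10–12 eggs per group. Embryos killed on day 17, tumor wet weight recorded, deaths and toxicity signs scored. Two independent experiments, 20–24 eggs in total.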

Compound	Activity (MDA-MB-468 [1]) [%]	Activity (MCF7 [2]) [%]	Activity (MDA-MB-231 [3]) [%]	Activity (MDA-MB-231 [4]) [%]	Activity (MDA-MB-468 [5]) [%]	Activity (MDA-MB-468 [6]) [%]	IC50 (HT-29) [µM]	Ratio IC50 [7]	Ratio IC50 [8]	Activity (MCF7 [9]) [%]	Activity (MCF7 [10]) [%]	Activity (MDA-MB-231 [11]) [%]	Activity (Homo sapiens)	Activity (MDA-MB-468 [12])	Activity (MDA-MB-468 [13])	Activity (MDA-MB-468 [14])	Drug metabolism (Cytochrome P450 1A2)	Drug metabolism (Cytochrome P450 3A4)	Activity (Chorioallantoic membrane)
COc1cc(OS(=O)(=O)c2ccc(N3CCNC3=O)cc2)cc(OC)c1OC	1.7	10.7	7.3	76.6															
CCCCN1CCN(c2ccc(S(=O)(=O)Oc3cc(OC)c(OC)c(OC)c3)cc2)C1=O					15	1.3	3.6	360	380	4.3	90.2	73	Active	inactive	Active	Active	Metabolite_Notdetected	Metabolite_Notdetected	Non-Toxic
